From ChEMBL document CHEMBL3392964, “Design, synthesis, and evaluation of novel imidazo[1,2-a][1,3,5]triazines and their derivatives as focal adhesion kinase inhibitors with antitumor activity” (J Med Chem, 2015) come the findings set out here.

One may read the IC50 as the concentration at which inhibition is half-maximal.

The test system of test [1] is HCT-116. Kind of test: Induction of apoptosis in human HCT116 cells assessed as apoptotic cells at 0.5 uM after 24 hrs by Annexin V-PE/7-AAD staining-based FACS analysis relative to control. The format is functional. In general terms: In flow cytometry, cells or beads pass a laser one at a time.
Test [2] has as its system HCT-116. The experiment in a line: Induction of apoptosis in human HCT116 cells assessed as late apoptotic cells at 0.5 uM after 24 hrs by Annexin V-PE/7-AAD staining-based FACS analysis (reference value: 1.22%). The format is functional.
For test [3], the target named is Insulin receptor (Homo sapiens) (UniProt P06213). Kind of test: Inhibition of human recombinant IR using poly[Glu:Tyr] as substrate at 1 uM by [gamma-33P]ATP-based assay. The method in brief:
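Radioactive kinase assay with [γ33P]ATP and human recombinant kinase, compound tested at 1 μM.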

Test [4] is described as follows: Cell cycle arrest in human HCT116 cells assessed as accumulation at G0/G1 phase at 0.5 uM after 24 hrs by propidium iodide staining-based flow cytometry (reference value: 63.8%). The format is functional. To be noted: HCT-116. The method in brief:
(§1)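 Cells plated at 10^5 per well, left overnight, then exposed 24 h to compound or vehicle; stained 15 min at 37 °C with propidium iodide/Triton buffer; DNA content by flow cytometry, phase distribution fitted by Dean–Jett–Fox; HCT-116 at 0.3–0.5 μM, U87-MG at 0.3–3 μM; significance by unpaired Student's t test; one representative experiment.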

Test [5] concerns U-87MG ATCC. Kind of test: Antimigratory activity in human U87MG cells after 30 mins by boyden chamber assay. The format is functional, cell-based.
Test [6] can be described thus: Cell cycle arrest in human U87MG cells assessed as accumulation at G2 phase at 3 uM after 24 hrs by propidium iodide staining-based flow cytometry relative to control. It counts as functional. To be noted: U-87MG ATCC. The method in brief:
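U87-MG cells plated at 10^5 per well, incubated overnight, then exposed to compound or vehicle control for 24 h. Cells stained with propidium iodide in PI/triton buffer for 15 min at 37 °C and analysed by flow cytometry. Cell-cycle phases were assigned by the Dean–Jett–Fox method. Significance was tested by unpaired Student's t test, and one representative experiment is shown.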

The test system of test [7] is HCT-116. The experiment in a line: Induction of apoptosis in human HCT116 cells assessed as early apoptotic cells at 0.5 uM after 24 hrs by Annexin V-PE/7-AAD staining-based FACS analysis (reference value: 4.68%). The format is functional.
Test [8] can be described thus: Cell cycle arrest in human U87MG cells at < 3 uM after 24 hrs by propidium iodide staining-based flow cytometry. It counts as functional. To be noted: U-87MG ATCC. The method in brief:
as §1

A further test has as its system U-87 MG. Kind of test: Induction of apoptosis in human U87MG cells assessed as necrotic cells at 3 uM after 24 hrs by Annexin V-PE/7-AAD staining-based FACS analysis (reference value: 1.06%). The format is functional, U-87MG ATCC.
Test [9] in a line: Cell cycle arrest in human HCT116 cells assessed as accumulation at G2/M phase at 0.5 uM after 24 hrs by propidium iodide staining-based flow cytometry (reference value: 14.6%). The format is functional. The note with it: HCT-116. The method in brief:
as §1

The nature of test [10]: Antimigratory activity in human U87MG cells at 3 uM […] by transwell membrane assay. It counts as functional, U-87MG ATCC.
The subject of test [11] is U-87MG ATCC. The experiment in a line: Antiinvasive activity in human U87MG cells after 30 mins by boyden chamber assay. It counts as functional, cell-based.
Another test concerns the target Focal adhesion kinase 1 (Homo sapiens, UniProt Q05397). Kind of test: Inhibition of FAK (unknown origin) using ULight-poly GT as substrate after 1.6 hrs by TR-FRET assay. (TR-FRET usually uses a lanthanide donor and a delayed reading to cut background.)

Each structure is given as a SMILES string. Activity calls are given as the source filed them. The rule behind the calls is not given here.

Chain of Insulin receptor (Homo sapiens) (P06213 28-758 limits assumed): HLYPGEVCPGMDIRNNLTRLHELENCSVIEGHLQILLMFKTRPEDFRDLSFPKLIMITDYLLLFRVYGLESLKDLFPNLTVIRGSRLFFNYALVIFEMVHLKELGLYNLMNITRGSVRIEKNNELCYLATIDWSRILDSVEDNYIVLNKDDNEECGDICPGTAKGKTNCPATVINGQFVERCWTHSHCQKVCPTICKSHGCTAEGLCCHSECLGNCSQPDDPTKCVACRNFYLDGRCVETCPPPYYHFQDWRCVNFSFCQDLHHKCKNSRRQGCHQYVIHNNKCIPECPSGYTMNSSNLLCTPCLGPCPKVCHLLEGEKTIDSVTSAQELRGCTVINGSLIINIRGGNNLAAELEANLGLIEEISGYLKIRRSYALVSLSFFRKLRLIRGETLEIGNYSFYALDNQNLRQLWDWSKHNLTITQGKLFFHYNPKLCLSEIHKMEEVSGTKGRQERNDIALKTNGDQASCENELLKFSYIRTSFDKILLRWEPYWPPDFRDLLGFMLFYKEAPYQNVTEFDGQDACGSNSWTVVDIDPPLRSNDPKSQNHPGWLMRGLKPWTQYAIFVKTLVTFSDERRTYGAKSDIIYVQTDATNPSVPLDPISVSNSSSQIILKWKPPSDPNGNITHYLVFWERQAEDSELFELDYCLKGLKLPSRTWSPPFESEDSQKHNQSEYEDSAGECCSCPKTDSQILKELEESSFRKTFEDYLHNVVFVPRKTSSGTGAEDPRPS
Chain of Insulin receptor (Homo sapiens) (P06213 763-1382 limits assumed): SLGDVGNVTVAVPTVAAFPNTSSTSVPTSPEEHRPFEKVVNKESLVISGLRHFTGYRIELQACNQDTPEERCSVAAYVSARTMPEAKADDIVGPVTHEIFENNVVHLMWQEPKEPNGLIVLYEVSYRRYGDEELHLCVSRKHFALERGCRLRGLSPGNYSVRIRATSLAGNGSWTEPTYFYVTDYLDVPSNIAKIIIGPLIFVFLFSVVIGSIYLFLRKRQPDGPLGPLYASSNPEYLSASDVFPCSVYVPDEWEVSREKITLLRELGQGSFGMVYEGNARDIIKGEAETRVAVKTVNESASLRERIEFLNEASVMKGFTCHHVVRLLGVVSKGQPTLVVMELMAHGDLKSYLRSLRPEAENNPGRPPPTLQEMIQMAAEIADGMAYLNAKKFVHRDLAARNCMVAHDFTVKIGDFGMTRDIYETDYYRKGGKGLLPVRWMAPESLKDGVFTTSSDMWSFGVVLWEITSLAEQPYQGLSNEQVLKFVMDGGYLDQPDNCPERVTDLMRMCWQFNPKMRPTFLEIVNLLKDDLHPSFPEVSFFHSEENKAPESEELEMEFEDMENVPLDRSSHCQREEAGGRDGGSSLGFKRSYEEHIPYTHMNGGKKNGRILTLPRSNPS
Chain of Focal adhesion kinase 1 (Q05397 whole entry): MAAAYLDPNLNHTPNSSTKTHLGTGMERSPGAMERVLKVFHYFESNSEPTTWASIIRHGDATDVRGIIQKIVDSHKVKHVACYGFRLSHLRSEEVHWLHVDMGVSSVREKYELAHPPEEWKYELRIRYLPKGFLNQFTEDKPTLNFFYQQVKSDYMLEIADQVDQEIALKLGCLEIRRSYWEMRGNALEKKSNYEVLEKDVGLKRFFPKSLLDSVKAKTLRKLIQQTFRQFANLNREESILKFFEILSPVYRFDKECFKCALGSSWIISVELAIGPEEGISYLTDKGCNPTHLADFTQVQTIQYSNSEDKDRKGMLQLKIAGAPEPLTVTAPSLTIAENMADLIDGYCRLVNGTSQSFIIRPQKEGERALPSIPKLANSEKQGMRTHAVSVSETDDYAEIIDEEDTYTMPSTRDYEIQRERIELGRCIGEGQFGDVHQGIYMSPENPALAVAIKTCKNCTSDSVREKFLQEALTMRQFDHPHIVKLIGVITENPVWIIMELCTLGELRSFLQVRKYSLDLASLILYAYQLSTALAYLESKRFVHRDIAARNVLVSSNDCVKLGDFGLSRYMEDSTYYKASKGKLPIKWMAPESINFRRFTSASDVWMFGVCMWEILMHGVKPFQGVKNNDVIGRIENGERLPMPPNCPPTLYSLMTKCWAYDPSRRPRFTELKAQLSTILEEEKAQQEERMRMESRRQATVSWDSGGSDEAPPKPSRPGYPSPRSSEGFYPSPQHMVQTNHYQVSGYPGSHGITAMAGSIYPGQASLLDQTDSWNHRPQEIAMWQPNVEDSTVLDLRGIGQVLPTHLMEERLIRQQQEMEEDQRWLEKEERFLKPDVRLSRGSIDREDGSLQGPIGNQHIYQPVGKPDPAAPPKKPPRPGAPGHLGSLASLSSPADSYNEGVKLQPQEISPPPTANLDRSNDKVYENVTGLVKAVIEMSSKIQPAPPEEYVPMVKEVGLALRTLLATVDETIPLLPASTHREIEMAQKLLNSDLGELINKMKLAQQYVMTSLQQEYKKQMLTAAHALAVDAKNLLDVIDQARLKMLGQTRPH

As for `C=COC(=O)NCc1ccc(Nc2nc(Nc3ccccc3C(=O)NC)n3ccnc3n2)cc1`, the Activity in the test on HCT-116 [1] is 25.9%; in the test on HCT-116 [2] it was 16.1%; in test [4], 29.9%; in the test with U-87MG ATCC [5], “Dose-dependent effect”; with HCT-116 [7], 13.3%; with U-87 MG, 0.804%. The Activity in test [9] was 54.7%; in test [10], 69.5%; in the test with U-87MG ATCC [11], “Dose-dependent effect”. Also, the inhibition result in [3] is “inactive”. Further, the Ratio in [6] worked out at 2.9. The outcome in test [8] was Active. At Focal adhesion kinase 1, this molecule displayed an IC50 of 50 nM.
